The list is not random: actives were taken first. Their share in the collection is about 2.9%.
M1 PAM parental = M1 PAM counterscreen hit in parental CHO-K1 cells; ATP EC20, Fluo-8 calcium fluorescence; 0% at ATP EC20, 100% at ATP max; activation, % at 3 µM; 0.02% of 360,000 active; AID 602247;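 active means activation above the run cutoff, the mean activation of all test compounds plus 3 SD, cut at about 40% in these data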;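 further: peak over basal fluorescence ratio in a 140 s read after ATP addition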
CHO parental Ca = signal in parental CHO cells, OX1R antagonist counter-screen | parental CHO-K1, ATP-induced calcium, Fluo-8 fluorescence | inhibition, % at 5.6 µM | 0.63% of 330,000 active | AID 463079;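 active means inhibition above that plate's mean sample inhibition plus 3 SD, cut at about 26% in these data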;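 further: 0% = ATP-challenged DMSO wells and 100% = DMSO wells without ATP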
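test system = CHO parental line | reagent = ATP stimulus | measured by = intracellular calcium via Fluo-8 no-wash fluorescent dye | control set = ATP and no-ATP DMSO wells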
OX1R antag-1 = OX1R (human) antagonism. 1.8% of 330,000 active. O43613. inhibition, % at 6.6 µM. OX1R-expressing cells, FRET antagonist read-out. AID 485270; in the data active means inhibition mostly above about 38%, no sharp cut-off; inactive means mostly below about 40%;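 further: 0% = agonist challenge alone and 100% = reference antagonist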
Target sequence (O43613 whole entry, looked up): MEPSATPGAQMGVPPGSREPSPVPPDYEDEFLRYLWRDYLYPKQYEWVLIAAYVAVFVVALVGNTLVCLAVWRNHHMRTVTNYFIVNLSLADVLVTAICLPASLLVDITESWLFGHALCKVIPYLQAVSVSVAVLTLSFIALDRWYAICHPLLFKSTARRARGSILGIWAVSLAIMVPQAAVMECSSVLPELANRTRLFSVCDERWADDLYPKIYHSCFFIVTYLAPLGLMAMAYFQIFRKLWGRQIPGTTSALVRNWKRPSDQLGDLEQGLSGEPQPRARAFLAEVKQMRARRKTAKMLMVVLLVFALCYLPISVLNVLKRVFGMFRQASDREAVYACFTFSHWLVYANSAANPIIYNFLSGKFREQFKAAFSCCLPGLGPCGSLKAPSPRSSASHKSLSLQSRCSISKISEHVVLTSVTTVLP
OX1R antag-2 = antagonists of human orexin 1 receptor | O43613 | CHO/OX1R cells, Fluo-8 calcium fluorescence, orexin A | inhibition, % at 5 µM | 0.43% of 330,000 active | AID 434989;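 active means inhibition above its plate's threshold, mean inhibition of all tested compounds on the plate plus 3 SD, cut at about 37% in these data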;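 further: 0% = orexin A challenge wells and 100% = SB-334867-A antagonist wells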
M1 ag parental = counter-screen for M1 agonists: effect in parental CHO-K1 cells | activation, % at 3 µM | 0.48% of 360,000 active | Fluo-8 calcium fluorescence; scaled to maximal ATP response, vehicle zero; in the data active means activation above about 15%;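 further: untransfected CHO-K1 host cells lacking M1 receptor as counterscreen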
CHO-K1 Ca antag = counter-screen for M1 antagonists: effect in parental CHO-K1 cells | ATP-induced calcium, Fluo-8 fluorescence | inhibition, % at 3 µM | AID 602250 | 0.6% of 360,000 active;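 active means inhibition above a per-plate cutoff, the plate's mean sample inhibition plus 3 SD, cut at about 24% in these data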;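 further: 0% = DMSO plus EC80 ATP and 100% = DMSO alone without ATP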
OX1R Ca confirm = OX1R (human) antagonism, confirmed; CHO/OX1R cells, orexin A calcium Fluo-8 fluorescence; shares compounds with OX1R antag-2; 38% of 1,100 active; inhibition, % at 5 µM; in the data active means inhibition above about 29%;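 further: 0% = agonist challenge alone and 100% = reference antagonist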
CHO Ca counter = signal in parental CHO cells, OX1R antagonist counter-screen; parental CHO-K1, ATP-induced calcium, Fluo-8 fluorescence; inhibition, % at 5.6 µM; shares compounds with OX1R antag-2; 9.3% of 1,100 active;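 active means inhibition above a per-plate limit, the mean inhibition of that plate's test compounds plus 3 SD, cut at about 25% in these data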;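 further: 0% = ATP challenge with DMSO and 100% = DMSO without ATP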
* hit, by the source's call; . = no result shown.

SMILES | M1 PAM parental | CHO parental Ca | OX1R antag-1 | OX1R antag-2 | M1 ag parental | CHO-K1 Ca antag | OX1R Ca confirm | CHO Ca counter
COc1ccc(NS(=O)(=O)c2ccc(OC)c(N(C)S(=O)(=O)c3ccc(Cl)cc3)c2)cc1 | 0 | 19 | 28 | 61* | 2 | 5 | 26 | 25*
N=c1c2c(-c3ccccc3)c(-c3ccccc3)n(Cc3ccco3)c2ncn1Cc1ccccc1 | 14 | -6 | 15 | 59* | 2 | -5 | 43* | 2
CCOC(=O)N1CCC(NC(=O)C2CCCN(S(C)(=O)=O)C2)CC1 (stereo not drawn) | 9 | 7 | 2 | -12 | 0 | -20 | . | .
Clc1ccc2c(N/N=C/c3cccnc3)ccnc2c1 | -1 | -6 | 35 | -22 | 0 | 4 | . | .
Fc1ccc(NC(=S)Nc2ccc(F)c(Cl)c2)cc1Cl | 3 | 24 | 36 | 34 | 10 | 28* | 37* | 61*
CCc1ccc([C@@H]2CC(=O)[C@@H]3CN(S(=O)(=O)c4ccccc4)[C@H](c4ccc(OC)cc4)C[C@@H]3N2S(=O)(=O)c2ccc(C)cc2)cc1 | 2 | . | . | . | 0 | 22 | . | .
CCOC(=O)CC(=O)CSc1ncnc2c1oc1ccccc12 | 1 | -22 | -90 | 33 | 0 | 10 | 14 | 2
CCCCN1CCCCC1(C)C(=O)NCc1cccc(OC)c1 (stereo not drawn) | -9 | . | . | . | 0 | -2 | . | .
O=C(CSC1=Nc2ccccc2C2CC=NN12)NCc1ccco1 (stereo not drawn) | 3 | -4 | 33 | 57* | 0 | -3 | 24 | 4
COc1ccc(-c2cc3nc(-c4ccccc4)cc(N4CCC(O)CC4)n3n2)cc1 | -3 | 2 | 19 | -11 | 3 | 7 | . | .
O=C(NC(=S)Nc1ccc(F)c(Cl)c1)C1CC1 | 21 | 7 | 16 | 2 | 0 | -11 | . | .
Cc1nn(-c2ccccc2)c(C)c1/C=N/NC(=O)c1cc(-c2cccs2)[nH]n1 | -4 | -15 | 51 | 41 | 3 | 14 | 65* | -11
COC(=O)Cn1c(=O)c2c(nc3n2CC(C)CN3Cc2ccccc2)n(C)c1=O (stereo not drawn) | 21 | -5 | 16 | 31 | 10 | -4 | -6 | -6
CC(=O)c1c(C)[nH]c(C(=O)CN2C(=O)NC(C)(c3ccc4c(c3)OCO4)C2=O)c1C (stereo not drawn) | 3 | -21 | 26 | -10 | 5 | -9 | . | .
CCN(CC)C(=O)C1c2ccccc2Oc2ccccc21 | 6 | 13 | 31 | 24 | 27* | 2 | -7 | -6
O=[N+]([O-])c1ccc2c(c1)nc1n2CCN(c2ccccc2)C1 | 14 | -7 | 17 | -14 | 6 | 0 | . | .
CC(=O)Nc1ccc2nc(-c3ccc(Br)o3)[nH]c2c1 | 8 | -4 | 18 | -4 | 0 | -3 | . | .
CN(C(=O)COC(=O)COc1ccc2c(c1)CCC2)c1c(N)n(Cc2ccccc2)c(=O)[nH]c1=O | -6 | -10 | 18 | 1 | 0 | 5 | . | .
Cc1cccc(N2CCN(C(=O)c3ccc(CS(=O)Cc4cccc(Cl)c4)o3)CC2)c1C (stereo not drawn) | 8 | 21 | 12 | 31 | 4 | -11 | 7 | -7
COc1ccc(NC(=O)[C@@H]2CCCN2S(=O)(=O)c2ccc(Cl)cc2)cc1 | -8 | -12 | 22 | 4 | 0 | -7 | . | .
O=C(Nc1ccc([N+](=O)[O-])cc1)c1ccc(Cn2cc([N+](=O)[O-])cn2)cc1 | 13 | 6 | 10 | 19 | 3 | -5 | . | .
COC(=O)C1=C(C)N(Cc2ccccc2)C(=NCc2ccccc2)N[C@H]1c1cccc(F)c1 | 19 | 14 | 22 | 29 | 7 | -5 | 33* | 7
CCOc1ccccc1NC(=O)c1cc(S(=O)(=O)NCc2ccco2)ccc1F | 12 | -5 | 33 | 40* | 0 | -28 | 3 | -7
O=C(NNc1cccc([N+](=O)[O-])c1)/C(=C\c1cccnc1)NC(=O)c1ccccc1 | 8 | -16 | 23 | -16 | 0 | -10 | . | .
Cc1cc(C)nc(/N=C(\N)Nc2ccc(F)c([N+](=O)[O-])c2)n1 | -3 | 12 | 29 | 25 | 4 | 18 | 40* | 8
SMILES | M1 PAM parental | CHO parental Ca | OX1R antag-1 | OX1R antag-2 | M1 ag parental | CHO-K1 Ca antag | OX1R Ca confirm | CHO Ca counter
COc1ccc(-c2ccc(SCC(=O)c3cccs3)nn2)cc1 | -15 | -16 | 50 | -17 | 1 | 8 | . | .
COC(=O)c1ccc(NC(=S)NNC(=O)c2ccccc2)cc1 | -9 | -10 | 7 | 28 | 0 | -8 | 4 | 7
CNc1cc(CSC)nc(SCc2ccc(Cl)cc2Cl)n1 | 17 | -12 | 36 | 53* | 1 | -20 | 3 | -9
N/C(=N\OC(=O)CCCc1ccccc1)c1ccccc1Cl | -18 | 1 | 6 | -30 | 1 | 2 | . | .
COc1c(S(=O)(=O)NCCCN2CCOCC2)ccc(Cl)c1Cl | -18 | -1 | -3 | -17 | 0 | 1 | . | .
CCOc1ccccc1N1CCN(C(=O)c2ccc(S(=O)(=O)Nc3ccccc3)cc2)CC1 | -7 | 3 | 6 | 45* | 4 | 1 | 41* | -7
CCCCn1c(N)c(N(CC(C)C)C(=O)C2CCN(S(=O)(=O)c3ccc(Cl)cc3)CC2)c(=O)[nH]c1=O | -4 | -16 | 0 | -6 | 1 | -8 | . | .
O=C(NCCN1CCCC1)c1ccccc1Cl | 10 | -13 | 12 | 12 | 8 | -4 | . | .
CC(NC(=S)N1CCOCC1)c1ccccc1 (stereo not drawn) | -13 | -3 | 20 | 3 | -1 | 15 | . | .
Cc1nn(-c2ccc(F)cc2)c2nc(N)c(C#N)c(-c3ccc(O)c(O)c3)c12 | -3 | . | . | . | 2 | 7 | . | .
COc1ccc(CCC(=O)Nc2ccc3c(c2)OCO3)cc1 | -5 | -14 | 12 | -19 | 0 | 4 | . | .
Cc1noc(C)c1-c1nc(CS(=O)(=O)c2ccccc2)no1 | 5 | -15 | 2 | -5 | 2 | -3 | . | .
COc1ccc(-n2nc3c(c2NC(=O)COc2cccc(OC)c2)CS(=O)(=O)C3)cc1 | 14 | -6 | 28 | -11 | 1 | -7 | . | .
COc1ccc(-c2cc(-c3ccc(OC)c(OC)c3)n[nH]2)c(O)c1 | 24 | 19 | 40 | 35 | 2 | -2 | 4 | -11
CC(=O)c1ccc(OCC(=O)Nc2cccc(C(=O)Nc3c(C)n(C)n(-c4ccccc4)c3=O)c2)cc1 | 6 | . | . | . | 0 | -2 | . | .
CC(=O)Oc1[nH]c(=O)c2cccc3c2c1CCC3 | 24 | . | . | . | 1 | -19 | . | .
COc1cc(SC)ccc1C(=O)OCC(=O)N1CC(=O)Nc2ccccc21 | -25 | -7 | 15 | -2 | 0 | 13 | . | .
COc1cccc(NC(=O)CN(c2ccccc2OC)S(=O)(=O)c2cccs2)c1 | 11 | -16 | 21 | 36 | 2 | -13 | 14 | -8
